Screens: PubChem, several laboratories
PolyA inhibitor – polyadenylation inhibitors in yeast reporter cells, primary screen, luminescence, S. cerevisiae; AID 1875, 2009; activity score, % at 12 µM; S. cerevisiae SKY197-pL101 polyadenylation reporter, beta-gal luminescence; efflux-impaired pdr1/pdr3 knockout yeast; score 100 = 6 SD above DMSO; 300,000 tested, 0.02% active;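 active means lowest replicate activity score at least 50, where 100 means six control SD above control mean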;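 further: yeast exposed to compound for 9 h at 30 °C; higher score means more reporter readthrough which indicates perturbed polyadenylation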
Pemphigus Ab inh – inhibitors of pemphigus antibody binding to DSG3, primary screen, biochemical, bead-based, flow cytometry, scFv-GFP. DSG3-coupled beads, scFv-anti-DSG3-GFP binding; active compounds read low. binding (percent of control), % at 10 µM. 310,000 tested, 0.48% active;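 active means binding more than 3 SD below its plate's average and above zero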;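 further: hits lower antibody fragment binding to DSG3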
NLRP3 yeast inh – NALP3 inflammasome inhibitors in reconstituted yeast, primary screen, luminescence, uHTS; inhibition, % at 10 µM; Yeast reconstituted NLRP3/ASC/caspase-1, beta-gal luminescence, 24 h; AID 2825, 2010; 330,000 tested, 0.39% active;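 active means inhibition of 50% or more; inactive means inhibition below 50%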;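 further: plate controls were induced DMSO wells for no effect and uninduced yeast grown without galactose for full effect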
NALP1 yeast inh – NALP1 inflammasome inhibitors in reconstituted yeast, colorimetric, S. cerevisiae, triplicate retest | S. cerevisiae NALP1/ASC/caspase-1 growth, X-gal OD620, 72 h | inhibition, % at 10 µM | 280,000 tested, 0.61% active; in the data active means inhibition mostly above about 24%, no sharp cut-off; inactive means mostly below about 32%
ALR H2O2 inh – inhibitors of human ALR sulfhydryl oxidase, primary screen, biochemical, H2O2 detection, HRP-luminol luminescence, single point | FAD-linked sulfhydryl oxidase ALR (Homo sapiens), P55789 | purified ALR, DTT oxidation | inhibition, % (no concentration beside the values) | 290,000 tested, 3.8% active;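 active means mean replicate inhibition above about 79%, with every replicate also reaching it, limit read from the data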
Arrestin-AP2 inh – inhibitors of beta-arrestin/AP2 binding, primary screen, biochemical, GPCR trafficking, flow cytometry | FITC-arrestin peptide / GST-AP2 beads; AP2 beta2 appendage carries R879A mutation | 340,000 tested, 0.31% active | AID 504490, 2011 | beta-arrestin 1 C-terminal peptide binding to AP2 beta2-adaptin appendage (human) | inhibition, % at 10 µM;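 active means inhibition above a set limit, near 3 SD of compounds lacking own fluorescence, cut at about 54% in these data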;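 further: plate controls were DMSO wells for no effect and 5 µM unlabelled arrestin peptide for full effect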
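System: GST-AP2 R879A bound to glutathione beads, E. coli-expressed. Also added: 50 nM FITC-arrestin peptide. Schedule: compound with beads 12 min RT, then probe 1 h RT. Signal: bead flow cytometry, FITC channel. Read-out basis: percent response.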
Numbers without * were called inactive; ? = inconclusive; nt = no result shown. Shown are actives, neighbours in structure and some others; about 4.6% of the full set was active somewhere.

SMILES	PolyA inhibitor	Pemphigus Ab inh	NLRP3 yeast inh	NALP1 yeast inh	ALR H2O2 inh	Arrestin-AP2 inh
COc1cc(Cl)c(C)cc1NC(=O)c1cc(S(=O)(=O)N(C)C)ccc1N1CCCC1	9.6	96.2	6.3	37.6	-24.7	10.9
COc1ccc(Nc2ccccc2C(=O)O)cc1	-5.1	97.5	16.8	-14.6	98.8*	32.0
CC(=O)c1ccc(NS(=O)(=O)c2cccc3cccnc23)cc1	nt	99.4	nt	nt	nt	nt
Cc1c(C(=O)N2CCCCC2)c(S(=O)(=O)NCc2ccc(N(C)C)cc2)c(C)n1C	-14.1	101.1	-1.7	9.2	98.4*	6.3
C=CCNC(=O)/C(C#N)=C\c1cc(Cl)c(OCC)c(OC)c1	-34.0	99.7	34.0	39.8	98.2*	-12.4
CCN=c1scc(C)n1/N=C/c1ccc(O)c(O)c1O	-2.0	91.3	15.2	15.2	99.2*	19.5
COc1cccc2c(SCC(=O)N/N=C/c3ccc(O)c(O)c3)cc(C)nc12	-2.2	nt	nt	-9.7	99.6*	-3.0
C(=N\N(Cc1ccccc1)c1ccccc1)/c1cccnc1	-19.6	102.1	5.6	12.0	-16.5	6.6
COc1ccc(-c2cn[nH]c2-c2ccc(OCC(=O)NN)cc2O)cc1	1.8	99.5	5.5	0.1	78.2*	9.5
CC(=O)C1=C(C)NC(SCc2cccc3ccccc23)=C(C#N)C1c1ccco1 (configuration not stated)	-20.2	98.6	4.5	14.9	99.3*	-13.3
CC/C(=N\NS(=O)(=O)c1ccc(C)cc1)c1ccco1	-3.1	102.7	3.8	10.7	97.8*	3.6
Cc1onc(-c2ccccc2)c1C(=O)Nc1ccccc1NC(=O)c1c(-c2ccccc2)noc1C	-7.2	109.6	7.5	9.3	-0.6	17.6
COc1cccc(NC(=O)Cn2c(=O)n(-c3cc(OC)c(OC)c(OC)c3)c(=O)c3ccccc32)c1	-3.4	81.0	-6.8	-10.5	nt	17.6
O=S(=O)(NCc1ccc(F)cc1)c1ccc(Br)cc1Br	nt	106.0	-7.4	nt	-6.0	0.1
CCN1CCN(c2ccc(S(=O)(=O)N3CCCCC3)cc2NC(=O)c2cccc(Cl)c2)CC1	14.6	99.6	5.5	nt	-2.8	2.0
COCOCCn1cc(CN2CCS(=O)(=O)N(Cc3ccc(-c4ccc(OC)cc4)cc3)C(C(C)C)C2=O)nn1 (configuration not stated)	nt	97.8	nt	nt	nt	nt
COC(=O)c1ccc(COC(=O)CNC(=O)c2cccs2)cc1	4.4	100.2	12.0	7.8	-3.3	11.5
CCCc1cc(=O)oc2c(CN(CC)CC)c(O)c(Cl)cc12	?	87.0	11.6	35.1*	5.7	0.8
Cc1cc(N/N=C/c2ccc(F)cc2)nc(-n2nc(C)cc2C)n1	-14.0	109.1	23.7	-0.2	-2.7	3.0
COCc1cc(C)nc(NC2CC(C)(C)NC(C)(C)C2)c1C#N	-14.1	101.7	8.3	4.6	1.3	-6.9
O=C(/C=C/c1ccco1)Nc1ccc(-c2nc3ccccc3[nH]2)cc1	14.3	91.7	nt	33.9	-8.5	3.5
Cc1csc(N=Cc2ccc([N+](=O)[O-])o2)n1	nt	101.1	nt	nt	nt	nt
COc1ccc(C)cc1NC(=O)c1cc2c(CO)cnc(C)c2oc1=N	-6.6	105.8	6.8	30.2	86.3*	11.5
Cc1cc(N2CCN(c3ccccc3)CC2)n2ncnc2n1	3.0	106.4	5.6	-2.7	97.6*	10.6
Cc1cccc(N2C(=O)CSC23CCCCC3)c1	-29.7	103.2	11.9	35.4*	-4.0	10.9
CN(Cc1ccccc1F)C(=O)COc1ccc(C(=O)c2ccccc2)cc1	13.6	113.8	7.8	14.7	-20.7	-9.7
CC1CCC/C(=N/Nc2nc3ccccc3s2)C1 (configuration not stated)	-14.5	105.0	2.2	23.0	96.7*	9.5
COc1ccc(C(=O)OCC(=O)NC2CCCC2)c(OC)c1	16.7	103.5	6.6	14.0	nt	-10.0
Cc1ccc(SCc2cc(=O)c3c(=O)n(-c4ccccc4)[nH]c3[nH]2)cc1	-0.9	99.4	7.9	27.7	93.7*	9.6
